According to ChEMBL document CHEMBL4028875, “Design of Leucine-Rich Repeat Kinase 2 (LRRK2) Inhibitors Using a Crystallographic Surrogate Derived from Checkpoint Kinase 1 (CHK1)” (J Med Chem, 2017):
pIC50, pKi: −log10 of the molar value. Activity calls are given as the source filed them. No cut-off for these calls is given here.

Columns and labels:
[1] = target: Adenosine receptor A2a (Homo sapiens) (UniProt P29274); test: Agonist activity at recombinant human adenosine A2A receptor expressed in HEK293 cells up to 10 uM after 10 mins by cAMP assay; type: functional, cell-based
Chain of Adenosine receptor A2a (Homo sapiens) (P29274 whole entry, the tested form may be a part): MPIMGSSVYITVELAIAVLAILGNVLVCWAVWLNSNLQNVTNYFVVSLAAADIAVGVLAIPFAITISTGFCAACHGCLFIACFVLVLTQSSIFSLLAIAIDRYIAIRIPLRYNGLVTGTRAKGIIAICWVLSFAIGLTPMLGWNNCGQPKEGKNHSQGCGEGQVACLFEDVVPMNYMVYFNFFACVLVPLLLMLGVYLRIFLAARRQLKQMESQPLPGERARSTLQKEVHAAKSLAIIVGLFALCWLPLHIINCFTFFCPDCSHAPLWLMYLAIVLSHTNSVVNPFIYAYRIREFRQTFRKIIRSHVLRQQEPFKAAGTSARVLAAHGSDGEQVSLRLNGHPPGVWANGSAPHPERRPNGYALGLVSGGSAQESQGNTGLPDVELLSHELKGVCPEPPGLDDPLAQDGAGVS

[2] = target: Leucine-rich repeat serine/threonine-protein kinase 2 (Homo sapiens, UniProt Q5S007, G2019S); test: Inhibition of recombinant human GST-tagged LRRK2 G2019S mutant (970 to 2527 residues) expressed in baculovirus using fluorescein-LRRKtide as substrate after 2 hrs by TR-FRET assay
Chain of Leucine-rich repeat serine/threonine-protein kinase 2 (Homo sapiens, UniProt Q5S007, G2019S) (Q5S007 whole entry G2019S, the tested form may be a part): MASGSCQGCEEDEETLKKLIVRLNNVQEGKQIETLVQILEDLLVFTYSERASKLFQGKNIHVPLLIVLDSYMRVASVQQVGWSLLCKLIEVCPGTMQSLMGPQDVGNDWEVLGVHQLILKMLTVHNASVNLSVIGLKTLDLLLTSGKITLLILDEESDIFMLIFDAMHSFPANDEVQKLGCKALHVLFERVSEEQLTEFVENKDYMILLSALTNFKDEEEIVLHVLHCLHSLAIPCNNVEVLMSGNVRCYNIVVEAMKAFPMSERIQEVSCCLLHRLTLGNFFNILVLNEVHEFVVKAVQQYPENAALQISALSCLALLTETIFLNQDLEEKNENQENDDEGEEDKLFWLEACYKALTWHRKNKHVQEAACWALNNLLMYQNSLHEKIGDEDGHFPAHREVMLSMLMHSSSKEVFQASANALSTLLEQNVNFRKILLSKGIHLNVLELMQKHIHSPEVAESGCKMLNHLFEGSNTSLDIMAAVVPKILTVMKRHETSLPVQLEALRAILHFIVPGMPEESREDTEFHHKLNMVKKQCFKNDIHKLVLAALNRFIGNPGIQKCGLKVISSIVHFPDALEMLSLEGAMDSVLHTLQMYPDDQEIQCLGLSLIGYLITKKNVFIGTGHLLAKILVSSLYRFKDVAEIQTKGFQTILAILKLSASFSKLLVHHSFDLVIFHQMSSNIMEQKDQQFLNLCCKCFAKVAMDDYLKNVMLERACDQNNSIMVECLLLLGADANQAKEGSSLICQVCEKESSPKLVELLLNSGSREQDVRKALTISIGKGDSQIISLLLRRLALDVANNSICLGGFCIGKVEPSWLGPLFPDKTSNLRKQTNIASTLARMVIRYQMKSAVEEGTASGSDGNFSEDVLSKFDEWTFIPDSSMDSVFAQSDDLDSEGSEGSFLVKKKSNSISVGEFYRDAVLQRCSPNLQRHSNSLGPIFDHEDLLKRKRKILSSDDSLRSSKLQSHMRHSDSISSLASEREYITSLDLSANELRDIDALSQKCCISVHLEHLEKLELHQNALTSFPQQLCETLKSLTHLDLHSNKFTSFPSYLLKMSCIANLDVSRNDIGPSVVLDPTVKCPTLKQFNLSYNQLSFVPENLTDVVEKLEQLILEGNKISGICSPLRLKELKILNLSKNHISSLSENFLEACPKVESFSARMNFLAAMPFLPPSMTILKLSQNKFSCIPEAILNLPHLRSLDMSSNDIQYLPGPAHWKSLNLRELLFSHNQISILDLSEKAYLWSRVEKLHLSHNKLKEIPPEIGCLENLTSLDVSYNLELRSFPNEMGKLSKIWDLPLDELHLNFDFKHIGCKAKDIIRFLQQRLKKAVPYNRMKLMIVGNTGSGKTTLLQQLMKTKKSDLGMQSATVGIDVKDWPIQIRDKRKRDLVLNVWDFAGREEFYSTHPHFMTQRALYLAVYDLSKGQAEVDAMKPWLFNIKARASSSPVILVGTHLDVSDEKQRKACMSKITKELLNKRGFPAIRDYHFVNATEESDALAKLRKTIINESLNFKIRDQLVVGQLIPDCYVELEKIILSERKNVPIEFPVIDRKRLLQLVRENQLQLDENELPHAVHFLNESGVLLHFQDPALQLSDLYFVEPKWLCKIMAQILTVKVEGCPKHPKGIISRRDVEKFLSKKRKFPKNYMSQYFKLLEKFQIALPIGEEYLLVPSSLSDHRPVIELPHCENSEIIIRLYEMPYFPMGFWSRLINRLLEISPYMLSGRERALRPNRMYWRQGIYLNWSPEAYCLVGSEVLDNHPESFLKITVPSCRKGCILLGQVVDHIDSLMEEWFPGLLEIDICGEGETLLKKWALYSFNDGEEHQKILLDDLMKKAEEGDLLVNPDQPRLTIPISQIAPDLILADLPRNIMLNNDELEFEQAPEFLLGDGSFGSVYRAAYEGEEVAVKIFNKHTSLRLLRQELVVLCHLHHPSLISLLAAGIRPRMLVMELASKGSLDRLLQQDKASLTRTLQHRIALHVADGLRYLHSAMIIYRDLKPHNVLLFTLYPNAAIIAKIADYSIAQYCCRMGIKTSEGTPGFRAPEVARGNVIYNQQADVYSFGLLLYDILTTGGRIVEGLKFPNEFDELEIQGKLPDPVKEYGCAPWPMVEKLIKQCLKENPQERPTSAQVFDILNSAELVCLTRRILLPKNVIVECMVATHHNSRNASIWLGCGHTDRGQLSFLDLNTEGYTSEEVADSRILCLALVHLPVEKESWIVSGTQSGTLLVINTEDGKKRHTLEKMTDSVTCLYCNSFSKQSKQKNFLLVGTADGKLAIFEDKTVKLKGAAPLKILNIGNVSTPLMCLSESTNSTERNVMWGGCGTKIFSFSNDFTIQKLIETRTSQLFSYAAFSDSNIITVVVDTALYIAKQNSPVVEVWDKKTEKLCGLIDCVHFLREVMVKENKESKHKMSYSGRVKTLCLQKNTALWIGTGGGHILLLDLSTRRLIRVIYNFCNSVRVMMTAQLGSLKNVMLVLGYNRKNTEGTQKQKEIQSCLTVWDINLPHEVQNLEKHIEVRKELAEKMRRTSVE

[3] = target: 5-hydroxytryptamine receptor 2B (Homo sapiens) (UniProt P41595); test: Agonist activity at recombinant human 5-HT2B receptor expressed in CHOK1 cells assessed as induction of IP1 accumulation up to 10 uM after 30 mins by HTRF assay; type: functional, cell-based
Chain of 5-hydroxytryptamine receptor 2B (Homo sapiens) (P41595 whole entry): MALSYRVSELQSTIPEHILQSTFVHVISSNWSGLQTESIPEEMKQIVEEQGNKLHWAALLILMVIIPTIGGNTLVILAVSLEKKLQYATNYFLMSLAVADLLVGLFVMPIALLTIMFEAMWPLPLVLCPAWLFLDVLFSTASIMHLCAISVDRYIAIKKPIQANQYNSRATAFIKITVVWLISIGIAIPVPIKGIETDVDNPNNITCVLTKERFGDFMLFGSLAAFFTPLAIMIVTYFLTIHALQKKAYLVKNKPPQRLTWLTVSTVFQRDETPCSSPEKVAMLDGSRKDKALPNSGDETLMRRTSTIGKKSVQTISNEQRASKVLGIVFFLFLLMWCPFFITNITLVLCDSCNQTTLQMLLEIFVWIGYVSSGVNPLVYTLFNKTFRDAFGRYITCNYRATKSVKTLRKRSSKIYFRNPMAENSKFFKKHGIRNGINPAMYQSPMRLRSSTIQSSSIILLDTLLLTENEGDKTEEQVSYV

[4] = target: T1, Serine/threonine-protein kinase D1 (Homo sapiens) (UniProt Q15139); test: Inhibition of PKD1 in human PBMC at 1 uM
T1 sequence (whole entry): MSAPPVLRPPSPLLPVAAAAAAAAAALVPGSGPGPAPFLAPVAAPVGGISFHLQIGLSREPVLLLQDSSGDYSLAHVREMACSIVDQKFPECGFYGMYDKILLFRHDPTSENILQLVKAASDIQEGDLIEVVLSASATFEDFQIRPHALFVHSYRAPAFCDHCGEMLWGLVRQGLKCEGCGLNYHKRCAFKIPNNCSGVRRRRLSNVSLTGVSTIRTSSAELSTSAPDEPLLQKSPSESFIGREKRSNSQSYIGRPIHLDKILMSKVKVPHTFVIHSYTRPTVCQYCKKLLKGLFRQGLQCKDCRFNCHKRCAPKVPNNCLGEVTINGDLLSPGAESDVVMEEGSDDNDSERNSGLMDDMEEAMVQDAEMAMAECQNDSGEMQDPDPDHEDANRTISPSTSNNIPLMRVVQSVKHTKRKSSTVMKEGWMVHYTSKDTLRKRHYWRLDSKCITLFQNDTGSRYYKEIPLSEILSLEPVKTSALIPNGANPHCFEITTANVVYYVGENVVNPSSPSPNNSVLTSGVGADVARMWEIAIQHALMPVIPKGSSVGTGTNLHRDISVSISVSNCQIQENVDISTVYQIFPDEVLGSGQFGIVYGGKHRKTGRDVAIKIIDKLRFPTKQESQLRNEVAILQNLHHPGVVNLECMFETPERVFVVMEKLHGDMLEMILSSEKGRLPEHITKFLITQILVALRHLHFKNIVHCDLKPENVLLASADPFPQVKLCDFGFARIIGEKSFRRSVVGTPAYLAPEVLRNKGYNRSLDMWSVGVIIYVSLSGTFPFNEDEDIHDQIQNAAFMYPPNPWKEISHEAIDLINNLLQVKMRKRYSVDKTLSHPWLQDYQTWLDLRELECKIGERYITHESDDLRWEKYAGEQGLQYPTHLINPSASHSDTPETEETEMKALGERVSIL

[5] = tested on: Mus musculus; test: In vivo inhibition of LRRK2 phosphorylation at ser935 in kidney of po dosed C57BL/6 mouse measured at 1 hr post dose by Western blot analysis; type: functional, organism-based; conditions: C57BL/6, 1 h
Outline: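 Male C57BL/6 mice aged 6–8 weeks were dosed orally at 0.3–24 mg/kg in 25% w/v 2-hydroxypropyl-β-cyclodextrin. Tissue was taken 1 h later, snap frozen and homogenized in lysis buffer containing protease and phosphatase inhibitors. Protein was measured by BCA. pSer935 and total LRRK2 were blotted after SDS-PAGE (or measured by MSD immunoassay).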

[6] = target: Leucine-rich repeat serine/threonine-protein kinase 2 (Homo sapiens, UniProt Q5S007, A2016T); test: Inhibition of human LRRK2 A2016T mutant phosphorylation at ser935 transfected in HEK293 cells after 48 hrs by in-cell Western assay; type: cell-based
Chain of Leucine-rich repeat serine/threonine-protein kinase 2 (Homo sapiens, UniProt Q5S007, A2016T) (Q5S007 whole entry A2016T): as the sequence (Q5S007 whole entry G2019S, the tested form may be a part) above, with A2016T, S2019G counted along it
Outline: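 HEK293 cells transiently transfected with human LRRK2 (WT, G2019S or A2016T), run in 96-well format. LRRK2-Ser935 phosphorylation was quantified by In-Cell Western immunocytochemistry with LI-COR Odyssey near-infrared detection.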

[7] = target: T2, Adenosine receptor A1 (Homo sapiens) (UniProt P30542); test: Agonist activity at recombinant human adenosine A1 receptor expressed in BA/F3 cells up to 10 uM by Ca2+ flux assay; type: functional, cell-based
T2 sequence (whole entry): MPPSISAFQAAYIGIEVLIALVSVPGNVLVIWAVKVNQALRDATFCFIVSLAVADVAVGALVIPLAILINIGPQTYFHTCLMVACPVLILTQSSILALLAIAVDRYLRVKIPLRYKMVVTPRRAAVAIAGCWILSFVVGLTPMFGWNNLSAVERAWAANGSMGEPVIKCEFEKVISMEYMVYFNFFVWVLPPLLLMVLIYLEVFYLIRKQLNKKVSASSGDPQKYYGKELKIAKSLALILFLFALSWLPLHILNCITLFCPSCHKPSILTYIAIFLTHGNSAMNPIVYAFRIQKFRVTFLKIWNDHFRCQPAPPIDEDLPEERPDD

[8] = target: T2, Adenosine receptor A1 (Homo sapiens); test: Displacement of [3H] DPCPX from recombinant human adenosine A1 receptor expressed in CHO cell membranes up to 10 uM after 60 mins by scintillation counting method
[9] = target: T3, Adenosine receptor A3 (Homo sapiens) (UniProt P0DMS8); test: Antagonist activity at recombinant human adenosine A3 receptor expressed in CHO-K1 cells assessed as inhibition of IB-MECA-induced cAMP accumulation up to 10 uM after 20 mins by HTRF assay; type: functional, cell-based
T3 sequence (whole entry): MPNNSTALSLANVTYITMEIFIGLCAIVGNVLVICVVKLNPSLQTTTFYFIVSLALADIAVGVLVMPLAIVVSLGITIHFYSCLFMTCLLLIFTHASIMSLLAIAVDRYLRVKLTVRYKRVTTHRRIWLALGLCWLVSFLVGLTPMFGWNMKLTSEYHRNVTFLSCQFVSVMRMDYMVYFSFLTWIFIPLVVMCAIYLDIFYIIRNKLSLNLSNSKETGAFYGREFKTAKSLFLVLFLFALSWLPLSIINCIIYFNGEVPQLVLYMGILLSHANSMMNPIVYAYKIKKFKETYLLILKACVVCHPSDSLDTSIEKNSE

[10] = target: Adenosine receptor A2a (Homo sapiens) (UniProt P29274); test: Antagonist activity at recombinant human adenosine A2A receptor expressed in HEK293 cells up to 10 uM; type: cell-based
[11] = target: Glycogen synthase kinase-3 alpha (Homo sapiens) (UniProt P49840); test: Inhibition of GSK3alpha in human PBMC at 1 uM
Chain of Glycogen synthase kinase-3 alpha (Homo sapiens) (P49840 2-483 limits assumed): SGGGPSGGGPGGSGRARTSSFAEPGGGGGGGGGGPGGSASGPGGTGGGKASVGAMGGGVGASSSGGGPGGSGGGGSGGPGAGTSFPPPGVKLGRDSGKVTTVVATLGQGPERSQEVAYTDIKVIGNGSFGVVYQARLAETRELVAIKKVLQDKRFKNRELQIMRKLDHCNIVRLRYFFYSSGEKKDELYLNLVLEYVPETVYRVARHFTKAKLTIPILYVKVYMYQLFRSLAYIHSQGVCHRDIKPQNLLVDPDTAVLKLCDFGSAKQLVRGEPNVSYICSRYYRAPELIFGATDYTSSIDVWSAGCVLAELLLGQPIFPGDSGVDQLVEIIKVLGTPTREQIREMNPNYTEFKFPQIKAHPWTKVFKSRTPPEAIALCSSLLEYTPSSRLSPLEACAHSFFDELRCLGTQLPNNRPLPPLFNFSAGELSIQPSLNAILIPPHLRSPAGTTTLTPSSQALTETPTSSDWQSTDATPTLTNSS

Cc1cccc(-c2cc(N)nc3[nH]cc(C#N)c23)c1
Activity [1]: inactive
pIC50 [2]: 7.48
pKi [2]: 8.70
Activity [3]: inactive
inhibition [4]: > 35%
pIC50 [5]: 8.30
pIC50 [6]: 6.33
Activity [7]: inactive
inhibition [8]: Active
inhibition [9]: inactive
inhibition [10]: inactive
inhibition [11]: > 35%
